# Active and inactive are the calls of the source. The calls are words filed in the database; no cut-off is given here.
# Experiments:
# [1] = test system: DNA; assay: Induction of [32P]-labeled 49-mer oligonucleotide duplex DNA 25 (unknown origin) interstrand cross-linking at 2 mM for 48 hrs in presence of 2mM H2O2 by PAGE; type: functional
# [2] = test system: DNA; assay: Induction of [32P]-labeled 49-mer oligonucleotide duplex DNA 25 (unknown origin) interstrand cross-linking at 2 mM for 24 hrs without H2O2 by PAGE; type: functional
# [3] = test system: CLL cell; assay: Induction of DNA damage in chronic lymphocytic leukemia patient lymphocytes assessed as gamma-H2Ax phosphorylation at Ser139 residue at 10 uM after 24 hrs by FITC-staining based flow cytometry; type: functional; settings: Homo sapiens
# Procedure, shortened: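 Patient CLL lymphocytes, Ficoll-hypaque isolated, in RPMI with 10% autologous plasma, untreated or exposed to 10 µM for 24 h. Cells washed in PBS, fixed in ice-cold 70% ethanol and held at −20 °C. Then permeabilised, stained with FITC anti-H2AX Ser139 antibody and read by flow cytometry.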
# [4] = test system: TK-10; assay: Anticancer activity against human TK-10 cells assessed inhibition of cell growth after 48 hrs by CellTiter-Glo luminescent assay; type: functional, cell-based; settings: TK-10, 48 h
# Procedure, shortened: (§1)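 Renal lines grown in RPMI 1640 with 5% FBS and 2 mM L-glutamine, seeded into 384-well plates at 5,000–10,000 cells/well, held 2–3 h at 37 °C, 5% CO2. DMSO stocks (20 mM) serially halved ten times and added at 1:100. Cells exposed 48 h at 37 °C; CellTiter-Glo added, 10 min at room temperature, luminescence read.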
# [5] = Toxicity in healthy human lymphocytes assessed as reduction in cell viability at 10 uM after 24 hrs by Annexin/PI staining based fluorescence assay; settings: lymphocyte
# Procedure, shortened: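 Normal donor lymphocytes (n=2) isolated from peripheral blood by Ficoll-hypaque, in RPMI with 10% autologous plasma. Exposed to 10 µM for 24 h; % viable cells by annexin/PI binding.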
# [6] = test system: MDA-MB-468; assay: Anticancer activity against human MDA-MB-468 cells assessed inhibition of cell growth after 48 hrs by CellTiter-Glo luminescent assay; type: functional, cell-based; settings: MDA-MB-468, 48 h
# Procedure, shortened: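 Cells grown in RPMI 1640 with 5% fetal bovine serum and 2 mM L-glutamine, seeded at 5,000–10,000 cells/well in 384-well plates, preincubated 2–3 h at 37°C, 5% CO2. DMSO stocks (20 mM) serially diluted 2-fold ten times, then added at 1:100. Exposure 48 h at 37°C. Viability read by CellTiter-Glo luminescence after 10 min at room temperature; IC50 derived.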
# [7] = test system: CLL cell; assay: Induction of DNA damage in chronic lymphocytic leukemia patient lymphocytes assessed as apoptosis rate at 10 uM after 24 hrs by annexin/PI staining based flow cytometry; type: functional; settings: Homo sapiens
# [8] = test system: A498; assay: Anticancer activity against human A498 cells assessed inhibition of cell growth after 48 hrs by CellTiter-Glo luminescent assay; type: functional, cell-based; settings: A498, 48 h
# Procedure, shortened: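 Human tumour cells kept in RPMI 1640 with 5% FBS and 2 mM L-glutamine, seeded at 5,000–10,000 cells/well and left 2–3 h at 37°C, 5% CO2. Drugs taken from 20 mM DMSO stocks, serially halved ten times in DMSO, then added at 1:100 dilution. Cells exposed for 48 h at 37°C. Viability read by CellTiter-Glo luminescence after 10 min at room temperature.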
# [9] = test system: UO-31; assay: Anticancer activity against human UO-31 cells assessed inhibition of cell growth after 48 hrs by CellTiter-Glo luminescent assay; type: functional, cell-based; settings: UO-31, 48 h; procedure, shortened: as §1
# [10] = test system: SN12C; assay: Anticancer activity against human SN12C cells assessed inhibition of cell growth after 48 hrs by CellTiter-Glo luminescent assay; type: functional, cell-based; procedure, shortened: as §1
# [11] = Anticancer activity against human CLL cells assessed as reduction in cell viability incubated for 24 hrs by Annexin/PI staining based fluorescence assay; type: functional
# Procedure, shortened: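 CLL lymphocytes were taken from patients' peripheral blood (n=3) by Ficoll-Hypaque, suspended in 10% autologous plasma in RPMI, and exposed to 1, 5, 10, 20, 50 and 100 µM. Viability was measured by annexin V/propidium iodide binding. IC50 comes from one representative patient.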
# [12] = test system: DNA; assay: Potentiation of H2O2 induced [32P]-labeled 49-mer oligonucleotide duplex DNA 25 (unknown origin) interstrand cross-linking at pH 8 in phosphate buffer solution assessed as rate constant and measured for 24 hrs by PAGE analysis; type: functional
# [13] = test system: ACHN; assay: Anticancer activity against human ACHN cells assessed inhibition of cell growth after 48 hrs by CellTiter-Glo luminescent assay; type: functional, cell-based
# Procedure, shortened: (§2)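 Renal lines grown in RPMI 1640 with 5% FBS and 2 mM L-glutamine, plated at 5,000–10,000 cells/well in 384-well plates and held 2–3 h at 37 °C, 5% CO2. Compounds were made as 20 mM DMSO stocks, given as ten 2-fold serial dilutions diluted 1:100 into cells, and incubated 48 h. Read-out was CellTiter-Glo luminescence after 10 min at room temperature.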
# [14] = test system: 786-0; assay: Anticancer activity against human 786-0 cells assessed inhibition of cell growth after 48 hrs by CellTiter-Glo luminescent assay; type: functional, cell-based; settings: 786-0, 48 h; procedure, shortened: as §2
# [15] = test system: CAKI-1; assay: Anticancer activity against human CAKI-1 cells assessed inhibition of cell growth after 48 hrs by CellTiter-Glo luminescent assay; type: functional, cell-based; settings: CAKI-1, 48 h; procedure, shortened: as §2
# [16] = test system: DNA; assay: Induction of [32P]-labeled 49-mer oligonucleotide duplex DNA 25 (unknown origin) interstrand cross-linking assessed as increase in cross linking with increase of pH from 2 to 9 at 2 mM for 24 hrs in presence of H2O2 by PAGE analysis; type: functional
IC50 [6] [µM],Structure (SMILES),Activity [1] [%],Activity [2] [%],Activity [3],IC50 [4] [µM],Activity [5],Activity [7],IC50 [8] [µM],IC50 [9] [µM],IC50 [10] [µM],IC50 [11] [µM],Ka [12] [s⁻¹],IC50 [13] [µM],IC50 [14] [µM],IC50 [15] [µM],Activity [16]
,COc1cc(OC)c(CBr)c(B2OC(C)(C)C(C)(C)O2)c1CBr,20,,,,,,,,,,,,,,
,CC(=O)OCc1cccc(COC(C)=O)c1B1OC(C)(C)C(C)(C)O1,20,0,,,,,,,,,,,,,
12,CC1(C)OB(c2c(CBr)cccc2CBr)OC1(C)C,22,0,Active,21.4,Non-Toxic,Active,33.3,25.3,27,48.3,8.8e-05,26.9,20.3,,
,O=C(O)CCCc1ccc(N(CCCl)CCCl)cc1 [CHLORAMBUCIL],,,,,,,280,40.7,135,98,,133,55.5,,
,CC(=O)OCc1cc(O)cc(COC(C)=O)c1B1OC(C)(C)C(C)(C)O1,32,0,,,,,,,,,,,,,
11,CC1(C)OB(c2c(CBr)cc(O)cc2CBr)OC1(C)C,50,0,Active,35.4,Non-Toxic,Active,,19.5,24.4,20.8,0.000201,35.7,27.8,38.3,
,COc1cc(COC(C)=O)c(B2OC(C)(C)C(C)(C)O2)c(COC(C)=O)c1,26,0,,,,,,,,,,,,,
,N[C@@H](Cc1ccc(N(CCCl)CCCl)cc1)C(=O)O [MELPHALAN],,,,54.5,,,135,42.9,71,76.9,,52.1,19.2,,
,COc1c(CBr)c(B2OC(C)(C)C(C)(C)O2)c(CBr)c(OC)c1OC,0,0,,,,,,,,,,,,,inactive
